Measured values of several laboratories.
Lines come from different studies, so protocols differ. Converted amounts (≈) assume the structure as drawn.
Organism: Acinetobacter baumannii
Read-out: microbial growth

| SMILES | technique | strain | notes | MIC [µg/mL] |
| --- | --- | --- | --- | --- |
| C[n+]1c(/C=C/c2c[nH]c3ccccc23)cc(/C=C2\Sc3ccccc3N2CCCN2CCCC2)c2ccccc21.[I-] | broth dilution | ATCC19606 | drug-resistant strain | 32 |
| COC(=O)c1cc(-c2cccc(NC(=O)Nc3ccccc3OC)c2)on1 | broth dilution | BAA1605 | – | > 64 |
| COc1ccc2cc1Oc1cc(ccc1OC)CCC(N[C@@H]1CCCc3ccccc31)CCCC2 (some centres unmarked) | broth dilution | ATCC19606 | – | > 100 |
| Fc1c(F)c(F)c(-c2c(F)c(F)c(F)c(F)c2F)c(F)c1F | – | ATCC19606 | – | > 250 |
| C[n+]1ccc(/C=C2\Sc3ccccc3N2CCCN2CCCCC2)c2ccccc21.[I-] | broth dilution | ATCC19606 | drug-resistant strain | 64 |
| COC(=O)c1cc(-c2cccc(NC(=S)Nc3cccc(Cl)c3)c2)on1 | broth dilution | BAA1605 | – | > 64 |
| CN[C@@H]1[C@H](O)[C@H](NC)[C@H]2O[C@@]3(O)C(=O)C[C@@H](C)O[C@H]3O[C@@H]2[C@H]1O | broth dilution | ATCC19606 | – | > 200 |
| CC(=O)C1=C(O)C(CC(C)C)NC1=O (centres unmarked) | – | ATCC19606 | – | > 200 |
| Cc1c(NN=C(C#N)C2=NC(=O)CS2)c(=O)n(-c2ccccc2)n1C | broth dilution | – | – | 0.43 (≈ 1.21 µM) |
| COC(=O)c1cc(-c2cccc(NC(=O)Nc3cccc(Br)c3)c2)on1 | broth dilution | BAA1605 | – | > 64 |
| Cc1cc(/C=C2\Sc3ccccc3N2CCCN2CCC(C)CC2)c2ccccc2[n+]1C.[I-] | broth dilution | ATCC19606 | drug-resistant strain | 16 |
| Fc1c(F)c(F)c(F)c(F)c1F | – | ATCC19606 | – | > 250 |
| CCOC(=O)c1cc(-c2cccc(NC(=O)Nc3ccc(Cl)c(Cl)c3)c2)on1 | broth dilution | BAA1605 | – | > 64 |
| CN[C@H](CC(C)C)C(=O)N[C@H]1C(=O)N[C@@H](CC(N)=O)C(=O)N[C@H]2C(=O)N[C@H]3C(=O)N[C@H](C(=O)N[C@H](C(=O)O)c4cc(O)cc(O)c4-c4cc3ccc4O)[C@H](O)c3ccc(c(Cl)c3)Oc3cc2cc(c3O[C@@H]2O[C@H](CO)[C@@H](O)[C@H](O)[C@H]2O[C@H]2C[C@](C)(N)[C@H](O)[C@H](C)O2)Oc2ccc(cc2Cl)[C@H]1O | broth dilution | ATCC19606 | drug-resistant strain | 64 (≈ 44.2 µM) |
